Laboratory results taken from PubChem BioAssay AID2465 (Broad Institute, 2010).
Where “and” joins values, the source holds several entries; their conditions need not be identical. Equal entries are not always repeated. Screen size: about 24,000 compounds; fewer than 10 were called active. No stated cut-off is given here; in the data, active means caspase activation above about 5.9%; inconclusive means no clear call, values can overlap the other calls; inactive means below about 2.2%. The list is a sample of the results.

Assay: Bcl2-A1 antagonists releasing BIM, apoptosis – cell-based, luminescence, HTS, two replicates, primary screen (AID 2465)
Conditions: MEF A1-2A-BIM cells, caspase-Glo luminescence, 3 h; hits give high values; percent of clofoctol response, DMSO zero; concentration not given here
Summary of the method: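 Evaluation: Caspase-3/7 activity from luminescence increase | Assay system: A1-2A-BIM mouse embryonic fibroblasts | Quantity: 2500 MEF cells/well | Medium: RPMI-1640 plus 10% FBS | Detection: Caspase-Glo 3/7 luminescence, 1 h at room temperature | Dosing: 50 nL compound per well, pinned | Timing: Cells settled overnight, compound exposure 3 h at 37 °C, 5% CO2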

Caspase activation, inactive:
COc1ccc(S(=O)(=O)Nc2ccc3c(c2)C(=O)N([C@@H](C)CO)C[C@H](C)[C@H](CN(C)S(=O)(=O)c2c(C)noc2C)OCCCC[C@@H](C)O3)cc1 0.0111%
C[C@@H]1CCCCO[C@@H](CN(C)C(=O)NC2CCCCC2)[C@H](C)CN([C@H](C)CO)C(=O)c2cc(NC(=O)c3ccccc3)ccc2O1 0.223%
C[C@H]1CN([C@@H](C)CO)C(=O)c2cccc(NS(=O)(=O)c3ccc(Cl)cc3)c2O[C@@H]1CN(C)Cc1ccc(Oc2ccccc2)cc1 1%
C[C@H](CO)N1C[C@H](C)[C@H](CN(C)Cc2ccc(C(=O)O)cc2)Oc2ccc(NS(=O)(=O)c3cn(C)cn3)cc2CC1=O -0.00308%
C[C@@H]1CN([C@H](C)CO)C(=O)Cc2cc(NC(=O)c3ccncc3)ccc2O[C@H]1CN(C)S(=O)(=O)c1cccs1 0.361%
COc1ccc(CN(C)C[C@@H]2OCCCC[C@@H](C)Oc3ccc(NS(=O)(=O)c4ccc(C)cc4)cc3C(=O)N([C@@H](C)CO)C[C@H]2C)cc1 0.1%
Cc1noc(C)c1S(=O)(=O)Nc1ccc2c(c1)C(=O)N([C@H](C)CO)C[C@H](C)[C@H](CN(C)C(=O)NC1CCCCC1)OCCCC[C@H](C)O2 -1.41%
O=C(N/N=C/[C@H](O)[C@@H](O)[C@H](O)[C@H](O)CO)c1ccccc1O -0.678%
C[C@H]1CCCCO[C@H](CN(C)C(=O)Nc2ccc3c(c2)OCO3)[C@@H](C)CN([C@@H](C)CO)C(=O)c2cc(NC(=O)Nc3ccccc3)ccc2O1 0.0515%
C[C@H]1CN([C@@H](C)CO)C(=O)c2cccc(NC(=O)Nc3ccccc3)c2O[C@@H]1CN(C)C(=O)Nc1cccc2ccccc12 -0.864%
[N-]=[N+]=NC[C@H](Cc1ccccc1)NC(=O)Nc1ccccc1 -3.77% and 0.143%
COc1ccc(S(=O)(=O)Nc2ccc3c(c2)C(=O)N([C@H](C)CO)C[C@H](C)[C@@H](CN(C)Cc2ccccc2)OCCCC[C@@H](C)O3)cc1 0.258%
Cc1cccc(S(=O)(=O)N(C)C[C@H]2OCc3cnnn3CCCC(=O)N([C@@H](C)CO)C[C@H]2C)c1 -0.906%
COc1ccc(S(=O)(=O)Nc2ccc3c(c2)C(=O)N([C@@H](C)CO)C[C@@H](C)[C@H](CN(C)C(=O)Nc2ccc(C(F)(F)F)cc2)OCCCC[C@@H](C)O3)cc1 -0.653%
C[C@@H]1CCCCO[C@@H](CN(C)S(=O)(=O)c2ccccc2)[C@H](C)CN([C@H](C)CO)C(=O)c2cc(NC(=O)Nc3ccc4c(c3)OCO4)ccc2O1 -1.23%
C[C@H]1CN([C@@H](C)CO)C(=O)c2cc(N(C)C)ccc2O[C@@H]1CN(C)S(=O)(=O)c1ccc(Cl)cc1 -0.761%
C[C@H]1CCCCO[C@@H](CN(C)S(=O)(=O)c2ccc(Cl)cc2)[C@@H](C)CN([C@@H](C)CO)C(=O)c2cc(NS(=O)(=O)c3cn(C)cn3)ccc2O1 -0.712%
C[C@@H]1CN([C@H](C)CO)C(=O)c2cc(NS(=O)(=O)c3ccc(F)cc3)ccc2O[C@@H]1CN(C)S(C)(=O)=O -0.125%
COc1ccc(S(=O)(=O)N(C)C[C@@H]2OCCCC[C@@H](C)Oc3ccc(NC(=O)CCCN(C)C)cc3C(=O)N([C@@H](C)CO)C[C@@H]2C)cc1 0.265%
COc1ccc(S(=O)(=O)Nc2ccc3c(c2)C(=O)N([C@H](C)CO)C[C@@H](C)[C@H](CN(C)S(=O)(=O)c2ccc(Cl)cc2)OCCCC[C@@H](C)O3)cc1 -1.08%
C[C@@H]1CCCCO[C@@H](CN(C)Cc2ccc(C(F)(F)F)cc2)[C@H](C)CN([C@H](C)CO)C(=O)c2cc(NS(=O)(=O)c3ccc(F)cc3)ccc2O1 -0.24%
COc1ccc(NC(=O)Nc2ccc3c(c2)C(=O)N([C@H](C)CO)C[C@H](C)[C@@H](CN(C)Cc2ccccc2)OCCCC[C@H](C)O3)cc1 0.0689%
C[C@@H]1CCCCO[C@H](CN(C)C(=O)Nc2cccc3ccccc23)[C@@H](C)CN([C@@H](C)CO)C(=O)c2cc(NC(=O)Nc3ccc(F)cc3)ccc2O1 0.273%
Cc1noc(C)c1NC(=O)N(C)C[C@@H]1Oc2c(NC(=O)CCCCCC(=O)Nc3ccccc3N)cccc2C(=O)N([C@H](C)CO)C[C@@H]1C 1.76%
C[C@H](CO)N1C[C@H](C)[C@H](CN(C)Cc2ccccc2)OCCCC[C@H](C)Oc2ccc(NC(=O)Cc3ccccc3)cc2C1=O -0.193%
C[C@@H]1CN([C@@H](C)CO)C(=O)c2cccc(NC(=O)CCCCCC(=O)Nc3ccccc3N)c2O[C@H]1CN(C)C(=O)Nc1ccccc1 0.335%
Cc1noc(C)c1S(=O)(=O)N(C)C[C@H]1OCCCC[C@H](C)Oc2ccc(NC(=O)c3ccccc3)cc2C(=O)N([C@@H](C)CO)C[C@H]1C -0.984%
C[C@@H]1CN([C@H](C)CO)C(=O)c2cc(NC(=O)CCCN(C)C)ccc2O[C@H]1CN(C)S(=O)(=O)c1ccc(Cl)cc1 -1.33%
C[C@@H]1CCCCO[C@H](CN(C)C(=O)CCCN(C)C)[C@H](C)CN([C@@H](C)CO)C(=O)c2cc(NS(=O)(=O)c3ccc(Cl)cc3)ccc2O1 0.532%
COc1ccc(NC(=O)Nc2ccc3c(c2)CC(=O)N([C@@H](C)CO)C[C@@H](C)[C@H](CN(C)C(=O)NC2CCCCC2)O3)cc1 -1.36%
COc1ccc(S(=O)(=O)N(C)C[C@H]2Oc3c(NS(=O)(=O)c4ccc(F)cc4)cccc3C(=O)N([C@H](C)CO)C[C@H]2C)cc1 -0.361%
COC(=O)CCCCCCC(=O)N/N=C/c1ccc(I)cc1 0.387%
C[C@@H]1CN([C@H](C)CO)C(=O)c2cc(NC(=O)Nc3ccc(C(F)(F)F)cc3)ccc2O[C@@H](C)CCCCO[C@@H]1CN(C)Cc1ccc(C(F)(F)F)cc1 0.82%
C[C@@H]1CN([C@@H](C)CO)C(=O)c2cc(NC(=O)CCCCCC(=O)Nc3ccccc3N)ccc2O[C@@H](C)CCCCO[C@@H]1CN(C)CC1CCCCC1 0.522%
C[C@@H]1CCCCO[C@@H](CN(C)C(=O)C2CCCCC2)[C@H](C)CN([C@H](C)CO)C(=O)c2cc(NC(=O)Cc3ccccc3)ccc2O1 3.18%
C[C@@H]1CCCCO[C@@H](CN(C)S(=O)(=O)c2cccs2)[C@H](C)CN([C@H](C)CO)C(=O)c2cc(NC(=O)CCCN(C)C)ccc2O1 0.621%
Cc1ccc(S(=O)(=O)N(C)C[C@@H]2Oc3ccc(NC(=O)NC4CCCCC4)cc3C(=O)N([C@@H](C)CO)C[C@H]2C)cc1 -0.781%
C[C@H](CO)N1C[C@H](C)[C@H](CN(C)C(=O)Nc2ccccc2)Oc2c(NC(=O)Nc3ccc(C(F)(F)F)cc3)cccc2C1=O -0.159%
C[C@@H]1CCCCO[C@@H](CN(C)Cc2ccc(Cl)c(Cl)c2)[C@H](C)CN([C@@H](C)CO)C(=O)c2cc(NS(C)(=O)=O)ccc2O1 -0.491%
Cc1ccc(S(=O)(=O)Nc2ccc3c(c2)C(=O)N([C@@H](C)CO)C[C@@H](C)[C@H](CN(C)Cc2ccc4c(c2)OCO4)OCCCC[C@@H](C)O3)cc1 0.694%
C[C@H](CO)N1C[C@H](C)[C@@H](CN(C)C(=O)Nc2ccc(F)cc2)OCCCC[C@H](C)Oc2ccc(NC(=O)c3ccncc3)cc2C1=O 0.454%
CC(C)NC(=O)Nc1ccc2c(c1)C(=O)N([C@H](C)CO)C[C@@H](C)[C@@H](CN(C)Cc1ccncc1)O2 1.1%
C[C@@H]1CN([C@@H](C)CO)C(=O)c2cccc(NS(=O)(=O)c3ccccc3)c2O[C@@H]1CN(C)S(=O)(=O)c1ccc(F)cc1 0.0248%
COc1ccc(S(=O)(=O)Nc2ccc3c(c2)C(=O)N([C@@H](C)CO)C[C@@H](C)[C@H](CN(C)Cc2ccc(C(F)(F)F)cc2)OCCCC[C@@H](C)O3)cc1 -1.2%
C[C@H]1CN([C@@H](C)CO)C(=O)Cc2cc(NS(=O)(=O)c3ccccc3)ccc2O[C@@H]1CN(C)Cc1ccc(C(=O)Nc2ccccc2N)cc1 1.17%
Cc1noc(C)c1NC(=O)N(C)C[C@@H]1OCCCC[C@@H](C)Oc2ccc(NC(=O)C3CCCCC3)cc2C(=O)N([C@@H](C)CO)C[C@H]1C -0.914%
C[C@H]1CN([C@@H](C)CO)C(=O)Cc2cc(NC(=O)C3CCCCC3)ccc2O[C@H]1CN(C)C(=O)Nc1ccc(C(F)(F)F)cc1 0.751%
C[C@@H]1CCCCO[C@H](CN(C)Cc2ccc3c(c2)OCO3)[C@H](C)CN([C@@H](C)CO)C(=O)c2cc(NS(=O)(=O)c3cn(C)cn3)ccc2O1 -0.23%
Cc1ccc(S(=O)(=O)Nc2ccc3c(c2)C(=O)N([C@H](C)CO)C[C@@H](C)[C@H](CN(C)C(=O)Nc2ccc(C(F)(F)F)cc2)OCCCC[C@H](C)O3)cc1 -0.505%
COc1ccc(CN(C)C[C@@H]2Oc3ccc(NS(=O)(=O)c4ccc(F)cc4)cc3C(=O)N([C@@H](C)CO)C[C@@H]2C)cc1 -0.363%
C[C@H]1CN([C@@H](C)CO)C(=O)c2cccc(NS(=O)(=O)c3ccc(Cl)cc3)c2O[C@H]1CN(C)S(=O)(=O)c1ccc(Cl)cc1 -1.18%
